Assays:
[1] = Cytotoxicity against mouse Neuro2a cells after 48 hrs by MTT assay; assay type: functional; details: N2a, read-out: LC50 (the source's name)
Outline: (§1)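 Cells seeded at 6000/well in RPMI 1640 with 10% FBS. After 24 h, compound in DMSO, diluted in serum-free medium, was added (DMSO under 1% final). Viability was read by MTT reduction after 48 h, giving LC50.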

[2] = tested on: NCI-H460; test: Cytotoxicity against human NCI-H460 cells after 48 hrs by MTT assay; assay type: functional; details: NCI-H460, 48 h, read-out: LC50 (the source's name); outline: as §1
[3] = tested on: Artemia salina; test: Toxicity in Artemia salina after 24 hrs; assay type: organism-based; details: in vivo
Outline: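 About 15 hatched Artemia salina per well in roughly 5 mL of artificial seawater, with sample added in 50 µL EtOH. Held 24 h at 28 °C, then live and dead shrimp counted. Run in duplicate.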

[4] = tested on: Neuro2a; test: Inhibition of voltage-gated sodium channel in mouse Neuro2a cells after 22 hrs; assay type: cell-based
[5] = Increase in calcium influx in Sprague-Dawley rat CGN measured every 6 seconds for 24 mins by FLIPR assay; assay type: functional
Outline: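 Cerebellar granule neurons from 8-day-old Sprague-Dawley rat cerebella were used at 10-13 days in culture. Cells were loaded 1 h at 37 °C with 4 µM fluo-3 AM and 0.04% pluronic acid in Locke's buffer (pH 7.4), washed, then read by FLIPR (488 nm excitation, 500-560 nm emission). Baseline was read every 3 s for 1 min, readings stayed at 3 s for 2 min after addition, then every 6 s, 24 min total. Response was AUC (trapezoid rule); EC50 came from a logistic fit.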

[6] = Cytotoxicity against Sprague-Dawley rat CGN assessed as LDH efflux after 2 hrs; details: CGN (primary cells from Sprague-Dawley rat), read-out: LC50
Outline: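 Primary cerebellar granule neurons from 8-day-old Sprague-Dawley rats in BME with 25 mM KCl, 10 µM cytosine arabinoside added after 18-24 h, used at 10-13 days in culture. Washed into Locke's buffer (pH 7.4, 1% DMSO) and exposed to compound (1-100 µM) for 2 h at 22 °C. LDH released to medium assayed. Logistic fit of concentration-response; triplicate, repeated twice.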

[7] = Cytotoxicity against Sprague-Dawley rat CGN assessed as LDH efflux after 2 hrs in presence of tetrodotoxin; assay type: ADME

Compound | CC50 [1] | CC50 [2] | LC90 [3] | Activity [4] | EC50 [5] | CC50 at 2 h [6] | Activity [7]
Cc1cc(O)cc2c1O[C@]1(C)CC[C@@H]3[C@](C)(CC[C@H]4C(C)(C)[C@@H](O)CC[C@]34C)[C@H]1C2 | 2 µM | 24 µM | 24 µM | 0.7 µM |  |  | 
C[C@H]1CC[C@@H]2[C@@]3(C)CC[C@H](O)C(C)(C)[C@@H]3CC[C@@]2(C)[C@]12Cc1c(O)c(O)cc(C=O)c1O2 |  |  |  |  | 100 µM |  | 
COc1c(C)cc(O)c2c1C[C@H]1[C@@]3(C)CC[C@H]4C(C)(C)[C@@H](O)CC[C@@]4(C)[C@H]3CC[C@]21C [FLABELLINOL] | 2 µM | 9 µM |  | 2 µM |  |  | 
CC1=CC(=O)C2=C(C[C@H]3[C@@]4(C)CC[C@H]5C(C)(C)[C@@H](O)CC[C@@]5(C)[C@H]4CC[C@]23C)C1=O [FLABELLINONE] | 2 µM | 14 µM |  | 7 µM |  |  | 
COC1=CC(C)=C2O[C@@]3(CC2(OO)C1=O)[C@@H](O)CC[C@@H]1[C@@]2(C)CC[C@H](O)C(C)(C)[C@@H]2CC[C@]13C (stereo partly specified) [STYPOHYDROPEROXIDE] | > 21 µM | > 25 µM |  |  |  |  | 
CC1=CC(=O)C(=O)C2=C1O[C@@]1(C2)[C@@H](C)CC[C@@H]2[C@@]3(C)CC[C@H](O)C(C)(C)C3CC[C@]21C (stereo partly specified) [STYPOLDIONE] |  |  |  |  | 27.8 µM | 37.4 µM | Active

— ChEMBL document CHEMBL1158805, “Neurotoxic meroditerpenoids from the tropical marine brown alga Stypopodium flabelliforme” (J Nat Prod, 2005)
